The source made the active and inactive calls. No cut-off for these calls is given here.
How the values were obtained:
Histone deacetylase 1 [1] = biological target: T1, Histone deacetylase 1 (Homo sapiens, UniProt Q13547); test: Inhibition of HDAC1 (unknown origin)
Histone deacetylase 1 [2] = biological target: T1, Histone deacetylase 1; test: Potency index, ratio of vorinostat IC50 to compound IC50 for HDAC1 (unknown origin)
CDK4/Cyclin D3 = CDK4/Cyclin D3 (Homo sapiens, UniProt P11802); test: Inhibition of recombinant human full length N-terminal GST-tagged CDK4/Cyclin-D3 co-expressed in baculovirus infected sf21 cells using Rb substrate in presence of [gamma33P]ATP after 10 mins by scintillation counting method
CDK4/Cyclin D3, sequence (P11802 whole entry): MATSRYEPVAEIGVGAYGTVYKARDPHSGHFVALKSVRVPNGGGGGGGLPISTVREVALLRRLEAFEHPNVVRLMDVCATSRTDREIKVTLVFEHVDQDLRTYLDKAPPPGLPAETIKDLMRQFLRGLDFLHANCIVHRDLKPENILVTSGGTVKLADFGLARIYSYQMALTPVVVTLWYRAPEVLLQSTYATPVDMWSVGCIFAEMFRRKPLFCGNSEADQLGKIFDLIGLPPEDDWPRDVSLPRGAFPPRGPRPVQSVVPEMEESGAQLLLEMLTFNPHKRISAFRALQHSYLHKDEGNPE
CDK4/Cyclin D3, sequence (P30281 whole entry, further chain): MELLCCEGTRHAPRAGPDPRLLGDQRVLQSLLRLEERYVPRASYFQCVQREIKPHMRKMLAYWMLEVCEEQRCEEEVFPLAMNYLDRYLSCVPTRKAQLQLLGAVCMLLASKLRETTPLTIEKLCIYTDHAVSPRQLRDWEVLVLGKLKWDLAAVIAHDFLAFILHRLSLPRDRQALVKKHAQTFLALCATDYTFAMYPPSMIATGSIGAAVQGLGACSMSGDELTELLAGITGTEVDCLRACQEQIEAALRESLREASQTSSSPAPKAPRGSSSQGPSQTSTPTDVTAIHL

HepG2 [3] = test: Induction of apoptosis in human HepG2 cells assessed as live cells at 10 uM after 48 hrs by annexin V-FITC/propidium iodide staining based flow cytometry (reference value: 96.7%); assay type: functional
A549 [4] = test: Induction of apoptosis in human A549 cells assessed as necrotic cells at 10 uM after 48 hrs by annexin V-FITC/propidium iodide staining based flow cytometry (reference value: […]%); assay type: functional
A549 [5] = test: Induction of apoptosis in human A549 cells assessed as late apoptotic cells at 10 uM after 48 hrs by annexin V-FITC/propidium iodide staining based flow cytometry (reference value: 0.88%); assay type: functional
NCI-H460 [6] = test: Induction of apoptosis in human NCI-H460 cells assessed as necrotic cells at 10 uM after 48 hrs by annexin V-FITC/propidium iodide staining based flow cytometry (reference value: 1.34%); assay type: functional
NCI-H460 [7] = test: Induction of apoptosis in human NCI-H460 cells assessed as late apoptotic cells at 10 uM after 48 hrs by annexin V-FITC/propidium iodide staining based flow cytometry (reference value: 1.29%); assay type: functional
NCI-H460 [8] = test: Induction of apoptosis in human NCI-H460 cells assessed as early apoptotic cells at 10 uM after 48 hrs by annexin V-FITC/propidium iodide staining based flow cytometry (reference value: 0.11%); assay type: functional
NCI-H460 [9] = test: Induction of apoptosis in human NCI-H460 cells assessed as live cells at 10 uM after 48 hrs by annexin V-FITC/propidium iodide staining based flow cytometry (reference value: 97.3%); assay type: functional
T47D [10] = test: Induction of apoptosis in human T47D cells assessed as necrotic cells at 10 uM after 48 hrs by annexin V-FITC/propidium iodide staining based flow cytometry (reference value: 0.8%); assay type: functional
T47D [11] = test: Induction of apoptosis in human T47D cells assessed as late apoptotic cells at 10 uM after 48 hrs by annexin V-FITC/propidium iodide staining based flow cytometry (reference value: 6.16%); assay type: functional
T47D [12] = test: Induction of apoptosis in human T47D cells assessed as early apoptotic cells at 10 uM after 48 hrs by annexin V-FITC/propidium iodide staining based flow cytometry (reference value: 7.7%); assay type: functional
T47D [13] = test: Induction of apoptosis in human T47D cells assessed as live cells at 10 uM after 48 hrs by annexin V-FITC/propidium iodide staining based flow cytometry (reference value: 85.3%); assay type: functional
MDA-MB-231 [14] = test: Induction of apoptosis in human MDA-MB-231 cells assessed as necrotic cells at 10 uM after 48 hrs by annexin V-FITC/propidium iodide staining based flow cytometry (reference value: […]); assay type: functional
MDA-MB-231 [15] = test: Induction of apoptosis in human MDA-MB-231 cells assessed as late apoptotic cells at 10 uM after 48 hrs by annexin V-FITC/propidium iodide staining based flow cytometry (reference value: 1.53%); assay type: functional
MDA-MB-231 [16] = test: Induction of apoptosis in human MDA-MB-231 cells assessed as early apoptotic cells at 10 uM after 48 hrs by annexin V-FITC/propidium iodide staining based flow cytometry (reference value: 0.4%); assay type: functional
MDA-MB-231 [17] = test: Induction of apoptosis in human MDA-MB-231 cells assessed as live cells at 10 uM after 48 hrs by annexin V-FITC/propidium iodide staining based flow cytometry (reference value: 98.1%); assay type: functional
Hep 3B2 [18] = test: Cytotoxicity against human Hep3B cells assessed as reduction in cell viability after 72 hrs by CCK8 assay
A549 [19] = test: Induction of apoptosis in human A549 cells assessed as live cells at 10 uM after 48 hrs by annexin V-FITC/propidium iodide staining based flow cytometry (reference value: 92.7%); assay type: functional
A549 [20] = test: Induction of apoptosis in human A549 cells assessed as early apoptotic cells at 10 uM after 48 hrs by annexin V-FITC/propidium iodide staining based flow cytometry (reference value: 0.41%); assay type: functional
HepG2 [21] = test: Induction of apoptosis in human HepG2 cells assessed as early apoptotic cells at 10 uM after 48 hrs by annexin V-FITC/propidium iodide staining based flow cytometry (reference value: 0.3%); assay type: functional
HepG2 [22] = test: Induction of apoptosis in human HepG2 cells assessed as late apoptotic cells at 10 uM after 48 hrs by annexin V-FITC/propidium iodide staining based flow cytometry (reference value: 0.64%); assay type: functional
HepG2 [23] = test: Induction of apoptosis in human HepG2 cells assessed as necrotic cells at 10 uM after 48 hrs by annexin V-FITC/propidium iodide staining based flow cytometry (reference value: 2.32%); assay type: functional
Hep 3B2 [24] = test: Induction of apoptosis in human Hep3B cells assessed as live cells at 10 uM after 48 hrs by annexin V-FITC/propidium iodide staining based flow cytometry (reference value: 97.9%); assay type: functional
Hep 3B2 [25] = test: Induction of apoptosis in human Hep3B cells assessed as late apoptotic cells at 10 uM after 48 hrs by annexin V-FITC/propidium iodide staining based flow cytometry (reference value: 5.25%); assay type: functional
Hep 3B2 [26] = test: Induction of apoptosis in human Hep3B cells assessed as necrotic cells at 10 uM after 48 hrs by annexin V-FITC/propidium iodide staining based flow cytometry (reference value: 4.97%); assay type: functional
4T1 = test: Antitumor activity against mouse Fluc-labeled 4T1 cells implanted in Balb/c mouse assessed as reduction in tumor weight at 130 mg/kg, ip administered daily for 18 days measured after 8 to 25 days; assay type: functional, organism-based
Method in brief: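 Luciferase (Fluc) reporter introduced into 4T1 cells by lentiviral transduction. Cells implanted orthotopically into mammary fat pads of female BALB/c mice aged 6–8 weeks. Once tumours averaged 100 mm3, dosing was daily by IP injection. Bioluminescence imaging was done at days 8 and 25 to reflect viable tumour cell number. Tumour weight was recorded at study end.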

T1 sequence (Q13547 whole entry): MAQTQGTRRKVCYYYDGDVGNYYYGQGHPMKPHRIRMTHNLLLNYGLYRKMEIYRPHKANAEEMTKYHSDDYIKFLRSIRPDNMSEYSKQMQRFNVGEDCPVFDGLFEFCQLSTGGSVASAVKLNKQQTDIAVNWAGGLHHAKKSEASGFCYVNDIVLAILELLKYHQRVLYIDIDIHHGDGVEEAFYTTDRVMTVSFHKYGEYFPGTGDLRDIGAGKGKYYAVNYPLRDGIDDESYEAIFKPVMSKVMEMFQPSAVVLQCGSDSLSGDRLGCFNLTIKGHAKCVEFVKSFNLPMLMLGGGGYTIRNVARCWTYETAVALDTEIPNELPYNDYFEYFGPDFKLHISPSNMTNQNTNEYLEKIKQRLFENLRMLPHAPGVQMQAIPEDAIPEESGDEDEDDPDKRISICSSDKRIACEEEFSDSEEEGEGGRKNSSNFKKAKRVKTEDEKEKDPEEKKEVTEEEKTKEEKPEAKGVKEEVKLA

CN(C)C(=O)c1cc2cnc(Nc3ccc(NC(=O)CCCCCCC(=O)O)cc3)nc2n1C1CCCC1
IC50 (Histone deacetylase 1 [1]): > 5000 nM | Ratio IC50 (Histone deacetylase 1 [2]): 10 to 100 | IC50 (CDK4/Cyclin D3): 18 nM

COC(=O)CCCCCCC(=O)Nc1ccc(Nc2ncc3cc(C(=O)N(C)C)n(C4CCCC4)c3n2)nc1
IC50 (Histone deacetylase 1 [1]): > 5000 nM | Ratio IC50 (Histone deacetylase 1 [2]): 10 to 100 | IC50 (CDK4/Cyclin D3): 47 nM

O=C(CCCCCCC(=O)Nc1ccc(Nc2ncc3nnn(C4CCCC4)c3n2)cc1)NO
IC50 (Histone deacetylase 1 [1]): 433 nM | Ratio IC50 (Histone deacetylase 1 [2]): 10 to 100 | IC50 (CDK4/Cyclin D3): 1140 nM

CN(C)C(=O)CCCCCCC(=O)Nc1ccc(Nc2ncc3cc(C(=O)N(C)C)n(C4CCCC4)c3n2)cc1
IC50 (Histone deacetylase 1 [1]): > 5000 nM | Ratio IC50 (Histone deacetylase 1 [2]): 10 to 100 | IC50 (CDK4/Cyclin D3): 16 nM

COC(=O)CCCCCCC(=O)Nc1ccccc1Nc1ncc2cc(C(=O)N(C)C)n(C3CCCC3)c2n1
IC50 (CDK4/Cyclin D3): > 5000 nM

O=C(CCCCCCC(=O)Nc1ccccc1)NO [VORINOSTAT]
Activity (HepG2 [3]): 74.9% | Activity (A549 [4]): 18.1% | Activity (A549 [5]): 33.4% | Activity (NCI-H460 [6]): 4.81% | Activity (NCI-H460 [7]): 6.4% | Activity (NCI-H460 [8]): 2.2% | Activity (NCI-H460 [9]): 86.6% | Activity (T47D [10]): 4.48% | Activity (T47D [11]): 26.4% | Activity (T47D [12]): 48.6% | Activity (T47D [13]): 20.4% | Activity (MDA-MB-231 [14]): 2.72% | Activity (MDA-MB-231 [15]): 18.7% | Activity (MDA-MB-231 [16]): 3.74% | Activity (MDA-MB-231 [17]): 74.8% | IC50 (Hep 3B2 [18]): 2300 nM | Activity (A549 [19]): 42.1% | Activity (A549 [20]): 6.41% | Activity (HepG2 [21]): 5.43% | Activity (HepG2 [22]): 14% | Activity (HepG2 [23]): 5.69% | Activity (Hep 3B2 [24]): 53.2% | Activity (Hep 3B2 [25]): 32.8% | Activity (Hep 3B2 [26]): 3.43% | Activity (4T1): Active

CN(C)C(=O)c1cc2cnc(Nc3ccc(NC(=O)CCCCCCC(=O)NO)cn3)nc2n1C1CCCC1
IC50 (Histone deacetylase 1 [1]): 423 nM | Ratio IC50 (Histone deacetylase 1 [2]): 10 to 100 | IC50 (CDK4/Cyclin D3): 93 nM

CCCCCCC(=O)Nc1ccc(Nc2ncc3cc(C(=O)N(C)C)n(C4CCCC4)c3n2)cc1
IC50 (CDK4/Cyclin D3): 27 nM

COC(=O)CCCCCNC(=O)c1ccc(Nc2ncc3cc(C(=O)N(C)C)n(C4CCCC4)c3n2)cc1
IC50 (CDK4/Cyclin D3): 7.3 nM

COC(=O)CCCCCCCC(=O)Nc1ccc(Nc2ncc3cc(C(=O)N(C)C)n(C4CCCC4)c3n2)cc1
IC50 (CDK4/Cyclin D3): 24 nM

COC(=O)CCCCCCNC(=O)c1ccc(Nc2ncc3cc(C(=O)N(C)C)n(C4CCCC4)c3n2)cc1
IC50 (CDK4/Cyclin D3): 11 nM

CN(C)C(=O)c1cc2cnc(Nc3ccc(CNC(=O)CCCCCCC(=O)NO)cc3)nc2n1C1CCCC1
IC50 (Histone deacetylase 1 [1]): 53 nM | Ratio IC50 (Histone deacetylase 1 [2]): 10 to 100 | IC50 (CDK4/Cyclin D3): 10 nM

CN(C)C(=O)c1cc2cnc(Nc3ccc(NC(=O)CCCCCCCC(=O)NO)cc3)nc2n1C1CCCC1
IC50 (Histone deacetylase 1 [1]): 3 nM | Ratio IC50 (Histone deacetylase 1 [2]): 10 to 100 | IC50 (CDK4/Cyclin D3): 8.1 nM

COC(=O)CCCCCC(=O)Nc1ccc(Nc2ncc3cc(C(=O)N(C)C)n(C4CCCC4)c3n2)cc1
IC50 (CDK4/Cyclin D3): 10 nM

COC(=O)CCCCCCC(=O)Nc1ccc(Nc2ncc3cc(C(=O)N(C)C)n(C4CCCC4)c3n2)cn1
IC50 (CDK4/Cyclin D3): 16 nM

COC(=O)CCCCCCC(=O)N1CCN(c2ccc(Nc3ncc4cc(C(=O)N(C)C)n(C5CCCC5)c4n3)nc2)CC1
IC50 (Histone deacetylase 1 [1]): > 5000 nM | Ratio IC50 (Histone deacetylase 1 [2]): 10 to 100 | IC50 (CDK4/Cyclin D3): 13 nM

COC(=O)CCCCCNC(=O)Nc1ccc(Nc2ncc3cc(C(=O)N(C)C)n(C4CCCC4)c3n2)cc1
IC50 (CDK4/Cyclin D3): 23 nM

CCCCCCCC(=O)Nc1ccc(Nc2ncc3cc(C(=O)N(C)C)n(C4CCCC4)c3n2)cc1
IC50 (CDK4/Cyclin D3): 29 nM

O=C(CCCCCCC(=O)Nc1ccc(Nc2ncc3ncn(C4CCCC4)c3n2)cc1)NO
IC50 (Histone deacetylase 1 [1]): 2.6 nM | Ratio IC50 (Histone deacetylase 1 [2]): 10 to 100 | IC50 (CDK4/Cyclin D3): > 5000 nM

CN(C)C(=O)c1cc2cnc(Nc3ccc(NC(=O)NCCCCCC(=O)NO)cc3)nc2n1C1CCCC1
IC50 (Histone deacetylase 1 [1]): 1.6 nM | Ratio IC50 (Histone deacetylase 1 [2]): 10 to 100 | IC50 (CDK4/Cyclin D3): 8.4 nM

COC(=O)CCCCCCC(=O)Nc1ccc(Nc2ncc3nnn(C4CCCC4)c3n2)cc1
IC50 (Histone deacetylase 1 [1]): > 5000 nM | Ratio IC50 (Histone deacetylase 1 [2]): 10 to 100 | IC50 (CDK4/Cyclin D3): 857 nM

— ChEMBL document CHEMBL4020842, “Discovery of N1-(4-((7-Cyclopentyl-6-(dimethylcarbamoyl)-7 H-pyrrolo[2,3- d]pyrimidin-2-yl)amino)phenyl)- N8-hydroxyoctanediamide as a Novel Inhibitor Targeting Cyclin-dependent Kinase 4/9 (CDK4/9) and Histone Deacetlyase1 (HDAC1) against Malignant Cancer” (J Med Chem, 2018)
